Test results as given in ChEMBL document CHEMBL1782029, “Synthesis and biological evaluation of N-substituted benzo[c]phenanthrolines and benzo[c]phenanthrolinones as antiproliferative agents” (Eur J Med Chem, 2011).
Active and inactive are the calls of the source. No cut-off for these calls is given here.

What was measured:
[1] = biological target: DNA topoisomerase 2-alpha (Homo sapiens) (UniProt P11388); settings: 50 uM
[2] = biological target: DNA topoisomerase 2-alpha (Homo sapiens) (UniProt P11388); settings: 50 uM; remark: listed apart in the source
[3] = biological target: T1, DNA topoisomerase 1 (Homo sapiens) (UniProt P11387); assay: Inhibition of camptothecin-induced poisoning effect of human topoisomerase 1 assessed as suppression of CPT-induced 117 bp DNA cleavage by SDS-PAGE analysis
T1 sequence (whole entry): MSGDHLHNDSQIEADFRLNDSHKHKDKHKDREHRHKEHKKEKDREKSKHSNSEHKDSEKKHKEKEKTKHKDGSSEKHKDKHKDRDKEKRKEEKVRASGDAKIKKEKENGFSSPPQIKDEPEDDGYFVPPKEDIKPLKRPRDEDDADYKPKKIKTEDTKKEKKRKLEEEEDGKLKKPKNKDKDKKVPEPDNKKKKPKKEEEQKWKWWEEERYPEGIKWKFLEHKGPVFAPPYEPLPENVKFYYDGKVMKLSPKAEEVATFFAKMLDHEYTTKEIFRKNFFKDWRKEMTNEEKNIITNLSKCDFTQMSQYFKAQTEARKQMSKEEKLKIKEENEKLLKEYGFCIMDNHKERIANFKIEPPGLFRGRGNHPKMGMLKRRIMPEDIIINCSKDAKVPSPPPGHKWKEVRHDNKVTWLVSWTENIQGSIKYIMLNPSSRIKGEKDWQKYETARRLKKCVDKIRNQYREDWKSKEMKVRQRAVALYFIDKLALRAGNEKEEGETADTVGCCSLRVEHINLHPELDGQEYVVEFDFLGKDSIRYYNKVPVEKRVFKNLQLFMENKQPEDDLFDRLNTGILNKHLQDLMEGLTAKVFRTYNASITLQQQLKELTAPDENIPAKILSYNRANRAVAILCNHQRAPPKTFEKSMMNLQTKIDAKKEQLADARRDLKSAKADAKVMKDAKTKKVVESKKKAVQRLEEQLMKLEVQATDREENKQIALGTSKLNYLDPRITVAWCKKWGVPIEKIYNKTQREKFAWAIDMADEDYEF

Calf thymus DNA [4] = assay: Binding affinity to calf thymus DNA at 20 uM by UV-vis spectrophotometry analysis; format: nucleic-acid assay; settings: Bos taurus
[5] = biological target: DNA topoisomerase 2-alpha (Homo sapiens) (UniProt P11388); assay: Inhibition of human topoisomerase 2 assessed as formation of linear form of supercoiled pUC19 DNA at 50 uM after 45 mins using ethidium bromide staining by agarose gel analysis
[6] = biological target: T1, DNA topoisomerase 1 (Homo sapiens); assay: Inhibition of human recombinant topoisomerase 1 assessed as cleavage of 117-mer DNA fragment at 20 to 50 uM using ethidium bromide staining by agarose gel electrophoresis analysis
[7] = biological target: T1, DNA topoisomerase 1 (Homo sapiens); assay: Inhibition of human recombinant topoisomerase 1-mediated relaxation of supercoiled pUC19 DNA assessed as formation of nicked DNA at 0.1 to 5 uM using ethidium bromide staining by agarose gel electrophoresis
Summary of the method: (§1)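 Supercoiled pUC19 plasmid (130 ng) was incubated with 4 units of human recombinant Top1 at 37 °C for 45 min in relaxation buffer (50 mM Tris pH 7.8, 50 mM KCl, 10 mM MgCl2, 1 mM DTT, 1 mM EDTA, 1 mM ATP) with increasing compound concentrations. Products were resolved on 1% agarose at room temperature, 2 h at 120 V, then stained with ethidium bromide and imaged under UV.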

HT-29 [8] = assay: Cytotoxicity against human HT-29 cells after 72 hrs by MTS assay; format: functional, cell-based; settings: HT-29, 72 h
HT-29 [9] = assay: Cell cycle arrest in human HT-29 cells at G2/M phase at 0.1 to 2.5 uM after 48 hrs using propidium iodide staining by FACS analysis; format: functional, cell-based
Summary of the method: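 Exponentially growing HT-29 colon carcinoma cells (300,000 per well) were plated for 24 h, then exposed to 0.1, 1 or 2.5 µM compound for 48 h. Cells were fixed, stained with propidium iodide and analysed by flow cytometry (FACScan).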

[10] = biological target: DNA topoisomerase 2-alpha (Homo sapiens) (UniProt P11388); assay: Inhibition of human topoisomerase 2 assessed as formation of nicked form of supercoiled pUC19 DNA at 50 uM after 45 mins using ethidium bromide staining by agarose gel analysis
Nucleic Acid = assay: Binding affinity to 265 bp of 3'-end-radio-labelled DNA fragment at 0.5 to 5 uM treated 15 mins before Dnase 1-mediated digestion by footprinting assay; format: nucleic-acid assay
Summary of the method: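 DNase I footprinting. It was equilibrated with compound for 15 min at 37 °C, then digested 3 min with DNase I (0.01 unit/ml) in 20 mM NaCl, 2 mM MgCl2, 2 mM MnCl2, pH 7.3. Samples were lyophilised, denatured at 90 °C and run on an 8% denaturing polyacrylamide gel.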

Calf thymus DNA [11] = assay: Binding affinity to calf thymus DNA by circular dichroism analysis; format: nucleic-acid assay; settings: Bos taurus
[12] = biological target: T1, DNA topoisomerase 1 (Homo sapiens); assay: Inhibition of human recombinant topoisomerase 1-mediated relaxation of supercoiled pUC19 DNA assessed as formation of nicked DNA at 0.2 to 10 uM using ethidium bromide staining by agarose gel electrophoresis
Summary of the method: as §1

[13] = biological target: T1, DNA topoisomerase 1 (Homo sapiens); assay: Inhibition of human recombinant topoisomerase 1 assessed as cleavage of 117-mer DNA fragment at 0.5 to 5 uM using ethidium bromide staining by agarose gel electrophoresis analysis
[14] = biological target: T1, DNA topoisomerase 1 (Homo sapiens); assay: Inhibition of human recombinant topoisomerase 1-mediated relaxation of supercoiled pUC19 DNA assessed as formation of nicked DNA at 1 to 50 uM using ethidium bromide staining by agarose gel electrophoresis
Summary of the method: as §1

DNA topoisomerase 2-alpha (Homo sapiens), sequence (P11388 whole entry, the tested form may be a part): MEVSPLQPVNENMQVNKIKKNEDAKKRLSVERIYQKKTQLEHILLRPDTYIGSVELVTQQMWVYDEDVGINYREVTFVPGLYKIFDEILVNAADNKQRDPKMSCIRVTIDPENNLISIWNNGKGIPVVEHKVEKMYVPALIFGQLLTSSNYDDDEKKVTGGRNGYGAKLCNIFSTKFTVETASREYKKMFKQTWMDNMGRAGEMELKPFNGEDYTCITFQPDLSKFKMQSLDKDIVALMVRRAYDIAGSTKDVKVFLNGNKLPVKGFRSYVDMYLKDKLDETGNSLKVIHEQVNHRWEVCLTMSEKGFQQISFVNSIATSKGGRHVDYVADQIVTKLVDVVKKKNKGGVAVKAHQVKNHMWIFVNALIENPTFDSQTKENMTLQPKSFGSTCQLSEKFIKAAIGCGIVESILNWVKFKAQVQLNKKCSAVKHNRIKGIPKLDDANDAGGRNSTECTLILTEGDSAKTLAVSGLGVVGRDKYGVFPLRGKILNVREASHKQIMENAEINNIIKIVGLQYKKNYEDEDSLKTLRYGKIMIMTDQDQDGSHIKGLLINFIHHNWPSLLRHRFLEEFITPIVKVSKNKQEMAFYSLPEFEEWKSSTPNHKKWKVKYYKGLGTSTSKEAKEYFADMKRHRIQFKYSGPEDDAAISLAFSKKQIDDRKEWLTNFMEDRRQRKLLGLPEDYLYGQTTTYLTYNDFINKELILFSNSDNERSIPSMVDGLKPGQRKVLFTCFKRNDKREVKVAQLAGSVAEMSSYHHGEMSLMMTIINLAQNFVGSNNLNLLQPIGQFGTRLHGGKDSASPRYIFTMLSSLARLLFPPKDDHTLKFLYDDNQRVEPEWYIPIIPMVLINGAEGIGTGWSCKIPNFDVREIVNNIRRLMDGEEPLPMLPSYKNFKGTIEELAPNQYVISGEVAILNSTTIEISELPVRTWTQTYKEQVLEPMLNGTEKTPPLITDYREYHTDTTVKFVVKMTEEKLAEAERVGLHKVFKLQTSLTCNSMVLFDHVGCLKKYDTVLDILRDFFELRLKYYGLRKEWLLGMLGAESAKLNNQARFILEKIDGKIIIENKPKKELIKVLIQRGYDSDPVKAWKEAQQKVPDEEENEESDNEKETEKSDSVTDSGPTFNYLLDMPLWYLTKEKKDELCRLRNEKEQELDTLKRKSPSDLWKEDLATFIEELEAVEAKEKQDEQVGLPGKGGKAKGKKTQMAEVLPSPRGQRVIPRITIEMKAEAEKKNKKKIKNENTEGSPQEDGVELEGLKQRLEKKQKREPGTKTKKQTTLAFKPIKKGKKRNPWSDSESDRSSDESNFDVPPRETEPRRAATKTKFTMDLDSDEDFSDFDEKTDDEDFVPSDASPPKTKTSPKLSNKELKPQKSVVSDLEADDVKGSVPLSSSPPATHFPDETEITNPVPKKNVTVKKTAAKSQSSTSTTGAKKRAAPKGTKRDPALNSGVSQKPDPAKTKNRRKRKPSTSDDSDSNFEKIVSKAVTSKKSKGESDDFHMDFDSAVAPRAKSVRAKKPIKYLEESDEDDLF

| inhibition [1] | inhibition [2] | Activity (Calf thymus DNA [4]) | inhibition [5] | inhibition [6] | Top1 relaxation inhibition (qualitative call) [7] | inhibition [10] | inhibition (Nucleic Acid) | Activity (Calf thymus DNA [11]) | inhibition [12] | inhibition [13] | Topoisomerase 1 inhibition (active/inactive) [14] | SMILES | inhibition [3] | IC50 (HT-29 [8]) [nM] | Activity (HT-29 [9]) |
| --- | --- | --- | --- | --- | --- | --- | --- | --- | --- | --- | --- | --- | --- | --- | --- |
| Active | Active | – | – | – | – | – | – | – | – | – | – | COc1cc([C@@H]2c3cc4c(cc3[C@@H](O[C@@H]3O[C@@H]5CO[C@@H](C)O[C@H]5[C@H](O)[C@H]3O)[C@H]3COC(=O)[C@H]23)OCO4)cc(OC)c1O | – | – | – |
| – | – | Active | inactive | inactive | Active | inactive | Active | Active | Active | – | – | COc1cc2c(NCCN(C)C)nc3c4ccncc4ccc3c2cc1OC | Dose-dependent effect | 1020 | Active |
| – | – | Active | inactive | inactive | – | inactive | – | Active | Active | – | – | CCN(CC)CCCNc1nc2c3cccnc3ccc2c2cc3c(cc12)OCO3 | Dose-dependent effect | 1830 | – |
| – | – | Active | – | – | – | – | Active | Active | – | inactive | Active | CN(C)CCCNc1nc2c3cccnc3ccc2c2cc3c(cc12)OCO3 | Dose-dependent effect | 1730 | – |
| – | – | Active | – | – | – | – | – | Active | – | inactive | Active | COc1cc2c(=O)n(CCN(C)C)c3c4cccnc4ccc3c2cc1OC | Dose-dependent effect | 1660 | – |
